Results gathered from unrelated publications.
Compare with care: the assays were run in different laboratories.
Target: Tyrosine-protein kinase receptor Tie-1 (TIE1, Homo sapiens, UniProt P35590)

Compound | effect on | technique | concentration | remaining binding [%]
COc1ncc2cc3ccccc3nc2c1C#N | cell-free assay | competition with immobilised ligand | 5 µM | 100
CNC(=O)[C@@H]1CC[C@@H](n2c(-c3ccc4cnccc4c3)nc3ccc(C(=O)NCc4cccc(C(N)=O)c4)cc32)C1 | binding | competition with immobilised ligand | 1 µM | 85
O=C(NCC1CCOCC1)c1n[nH]cc1NC(=O)c1c(F)cccc1F | binding | competition with immobilised ligand | 1 µM | 85
Cc1cc(-n2nc(Cc3cc(F)cc(C(F)(F)F)c3)nc2C)ccc1C(N)=O | cell-free assay | competition with immobilised ligand | 1 µM | 100
F[C@@H]1CCN(c2nccc(-c3cnn4ncccc34)n2)C1 | binding | – | 1 µM | 100
c1cncc(-c2cccc(Nc3nccc(NC4CCCCC4)n3)c2)c1 | binding | competition with immobilised ligand | 10 µM | 17
CCS(=O)(=O)c1cc2cc(C[C@](O)(CC(C)(C)c3ccc(F)cc3C(N)=O)C(F)(F)F)[nH]c2cn1 | cell-free assay | competition with immobilised ligand | 1 µM | 100
O=C(c1ccc(Nc2ncc(Cl)c(-c3ccc(Cl)s3)n2)cc1)N1CCC(N2CCCC2)CC1 | binding | competition with immobilised ligand | 1 µM | 18
O=C(O)[C@@H]1[C@@H](Cn2nnc3ccccc3c2=O)CC[C@H]1C(=O)c1ccc(OCCC2CCOCC2)cc1 | cell-free assay | competition with immobilised ligand | 1 µM | 100
Nc1ncc2c(n1)-c1c([nH]c3ccc(C#CC4CC4)cc13)CCCC2 | binding | competition with immobilised ligand | 1 µM | 96
CN(C)c1nccc(-c2cnc3ncccn23)n1 | binding | – | 1 µM | 83
C=CC(=O)N1CCC(C(=O)NCC(=O)N2CCN(c3nc(-c4cnc(N)nc4C(F)F)nc(N4CCOCC4)n3)CC2)CC1 | binding | competition with immobilised ligand | 1 µM | 100
C[C@@H]1CCN(c2nccc(-c3cnn4ncccc34)n2)C1 | binding | – | 1 µM | 100
O=C(NCCCN1CCOCC1)c1ccc(Nc2ncc(Cl)c(-c3ccc(Cl)s3)n2)cc1 | binding | competition with immobilised ligand | 1 µM | 44
c1cnn2ncc(-c3ccnc(N4CCC45COC5)n3)c2c1 | binding | – | 1 µM | 100
O=S(=O)(NC1CCC(c2cc(F)ccc2F)(S(=O)(=O)c2ccc(Cl)cc2)CC1)C(F)(F)F (stereo not shown) | cell-free assay | competition with immobilised ligand | 1 µM | 100
CC1CCCN1c1nccc(-c2cnn3ncccc23)n1 (stereo not shown) | binding | – | 1 µM | 100
C[C@H](NC(=O)c1cnc2n1[C@](C)(Cc1ccc(C#N)cc1)C(=O)N2c1cc(Cl)c(F)c(Cl)c1)C(=O)NC1(c2ccccn2)CC1 | cell-free assay | competition with immobilised ligand | 1 µM | 100
CN(CCCC(F)(F)F)c1nccc(-c2cnn3ncccc23)n1 | binding | – | 1 µM | 100
O=C(NCCCN1CCOCC1)c1ccc(Nc2nccc(-c3cc4ccccc4s3)n2)cc1 | binding | competition with immobilised ligand | 1 µM | 48
CCc1ccccc1C(=O)Nc1n[nH]c2c(C)c(F)c(C3C(C#N)=C(C)N(C)C(C)=C3C#N)cc12 | cell-free assay | competition with immobilised ligand | 1 µM | 100
N[C@H]1CCN(c2nccc(-c3cnn4ncccc34)n2)C1 | binding | – | 1 µM | 100
